Source: article PMC4066874 (Immunity, 2014)
Like-named read-outs stand apart in the source and are kept apart here.

Assays:
[1] = target: T1, RORγt ligand-binding domain (Homo sapiens, UniProt P51449); assay: FRET assay, RORγt ligand-binding domain and cofactor peptide SRC1; assay type: biochemical; conditions: read-out: IC50, inhibition of RORγt binding to the SRC1 peptide in the FRET assay
T1 sequence (P51449 263-518 limits assumed): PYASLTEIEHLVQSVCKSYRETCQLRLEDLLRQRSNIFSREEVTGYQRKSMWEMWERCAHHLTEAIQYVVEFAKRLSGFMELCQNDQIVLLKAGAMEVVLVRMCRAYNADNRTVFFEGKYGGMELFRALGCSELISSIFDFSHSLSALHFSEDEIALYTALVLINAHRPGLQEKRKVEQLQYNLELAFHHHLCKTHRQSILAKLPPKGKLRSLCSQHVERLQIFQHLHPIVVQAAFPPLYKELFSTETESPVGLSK

RORγ = target: T2, RORγ (Homo sapiens, UniProt P51449); assay: cell-based nuclear receptor reporter
T2 sequence (P51449 1-518): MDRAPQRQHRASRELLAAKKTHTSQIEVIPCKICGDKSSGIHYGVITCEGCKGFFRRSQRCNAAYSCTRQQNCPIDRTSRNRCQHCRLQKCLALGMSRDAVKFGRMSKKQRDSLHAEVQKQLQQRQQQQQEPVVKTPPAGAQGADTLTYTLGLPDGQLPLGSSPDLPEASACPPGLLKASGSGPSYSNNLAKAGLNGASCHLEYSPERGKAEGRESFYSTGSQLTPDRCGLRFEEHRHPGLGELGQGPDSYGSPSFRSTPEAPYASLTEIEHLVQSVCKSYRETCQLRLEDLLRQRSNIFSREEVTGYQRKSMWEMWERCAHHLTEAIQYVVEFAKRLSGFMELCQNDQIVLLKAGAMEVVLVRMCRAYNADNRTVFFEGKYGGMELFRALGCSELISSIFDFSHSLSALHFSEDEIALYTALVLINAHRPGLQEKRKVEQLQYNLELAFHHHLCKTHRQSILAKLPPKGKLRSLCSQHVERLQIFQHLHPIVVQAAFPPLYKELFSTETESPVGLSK

RORα = target: T3, RORα (Homo sapiens, UniProt P35398); assay: cell-based nuclear receptor reporter
T3 sequence (P35398 1-523): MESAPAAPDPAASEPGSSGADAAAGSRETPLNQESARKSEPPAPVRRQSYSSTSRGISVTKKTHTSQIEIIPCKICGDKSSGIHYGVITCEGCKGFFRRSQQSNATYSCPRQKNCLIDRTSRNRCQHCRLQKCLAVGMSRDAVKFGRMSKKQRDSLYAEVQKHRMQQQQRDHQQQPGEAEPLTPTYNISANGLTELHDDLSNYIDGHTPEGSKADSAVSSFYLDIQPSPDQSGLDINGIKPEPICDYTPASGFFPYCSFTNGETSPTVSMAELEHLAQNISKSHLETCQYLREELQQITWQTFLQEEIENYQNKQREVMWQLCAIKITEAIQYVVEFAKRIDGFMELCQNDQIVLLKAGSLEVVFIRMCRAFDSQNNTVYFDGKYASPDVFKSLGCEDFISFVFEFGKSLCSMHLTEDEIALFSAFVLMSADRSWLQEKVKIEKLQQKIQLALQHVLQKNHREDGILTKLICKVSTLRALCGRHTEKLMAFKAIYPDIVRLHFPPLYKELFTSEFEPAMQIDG

RORβ = target: T4, RORβ (Homo sapiens, UniProt Q92753); assay: cell-based nuclear receptor reporter
T4 sequence (Q92753 1-470): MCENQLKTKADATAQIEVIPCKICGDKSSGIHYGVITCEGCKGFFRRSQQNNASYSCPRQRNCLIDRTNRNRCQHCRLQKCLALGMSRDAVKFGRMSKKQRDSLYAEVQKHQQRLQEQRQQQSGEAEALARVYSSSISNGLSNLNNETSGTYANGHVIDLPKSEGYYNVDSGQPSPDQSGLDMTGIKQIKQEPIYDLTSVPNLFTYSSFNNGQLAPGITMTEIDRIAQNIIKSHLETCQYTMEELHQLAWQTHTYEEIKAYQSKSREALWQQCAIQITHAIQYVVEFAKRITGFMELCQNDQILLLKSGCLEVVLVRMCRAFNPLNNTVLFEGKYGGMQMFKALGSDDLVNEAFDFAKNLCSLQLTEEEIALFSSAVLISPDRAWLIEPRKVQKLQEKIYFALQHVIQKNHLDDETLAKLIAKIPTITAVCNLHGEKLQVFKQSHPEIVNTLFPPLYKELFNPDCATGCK

[2] = target: 22 other nuclear receptors; assay: luciferase assays for 22 other nuclear receptors; assay type: cell-based; conditions: read-out: IC50 in luciferase assays for 22 other nuclear receptors
[3] = tested on: IL-17 production in Th17 cell cultures; assay: IL-17 production during Th17 cell differentiation in vitro; assay type: cell-based, mouse; conditions: for effect on IL-17 production in Th17 cell cultures: Digoxin at 10 μM, TMP778 over a much broader dose range; for concentration at which the inhibitory effect on IL-17 production was lost: Th17 cell-polarizing conditions
[4] = tested on: IL-17 production in CD4+ T cells; assay: IL-17 production from differentiated Th17 cells; assay type: cell-based, mouse; conditions: WT CD4+ T cells, MOG35-55 plus IL-23, 4 days
Method in brief: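 Female C57BL/6 mice (8–12 wk) were immunized s.c. in the flanks with MOG35-55 (100 μg/mouse) in CFA containing M. tuberculosis H37Ra extract. Draining LN cells were restimulated with MOG35-55 and IL-23 plus test compound or DMSO for 4 days. They were then given a 4 h PMA/ionomycin/GolgiStop restimulation, fixed and permeabilized, and stained intracellularly for IL-17 and IFNγ in CD4+ cells. Values are mean ± SD.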

[5] = tested on: RORγt occupancy at genomic binding sites; assay: ChIP-seq for RORγt in Th17 cells treated with compound; assay type: cell-based, mouse; conditions: for RORγt sites with decreased (lower) ChIP signal: 2.5 μM TMP778, 10 μM TMP920, 96 h
Method in brief: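 Naive CD4+CD62Lhigh CD25− T cells (MACS then FACS sorted) were activated on plate-bound anti-CD3 and anti-CD28 (2 μg/ml each) with IL-6 (20 ng/ml) and TGF-β1 (1 ng/ml), plus IL-23 (10 ng/ml) from 48 h. Test compound (2.5 or 10 μM) or DMSO was present for 96 h. ChIP used anti-RORγt (AFKJS-9), with isotype IgG and RORγt-deficient cells as controls. Sequencing was single-end 36 bp.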

[6] = tested on: CCR6- memory human T cells; assay: transcription in human CCR6- memory T cells; assay type: cell-based
GATA3 protein = GATA3 protein expression in Th17 cells; assay type: cell-based, mouse; conditions: Th17 cells treated with compound
[7] = tested on: primary naïve CD4+ T cells under Th17 cell-polarizing conditions
[8] = tested on: experimental autoimmune encephalomyelitis (EAE)
[9] = tested on: primary naïve CD4+ T cells under Th17 cell-polarizing conditions; assay: cell proliferation of naïve CD4+ T cells under Th17 cell-polarizing conditions; conditions: not RORγt-dependent

## Cc1ccc([C@@H](NC(=O)Cc2ccc3oc([C@@H](O)c4c(C)noc4C)cc3c2)c2ccccc2)c(C)c1 [TMP778]
[1]
  IC50: 0.005 µM
RORγ; read-out: IC50 for luciferase activity in RORγ assays
  IC50: 0.017 µM
RORα
  IC50 fold higher for RORα than in RORγ assays: roughly 100 fold
RORα; read-out: IC50 for RORα, luciferase reporter
  IC50: 1.24 µM
RORβ
  IC50 fold higher for RORβ than in RORγ assays: roughly 100 fold
RORβ; read-out: IC50 for RORβ, luciferase reporter
  IC50: 1.39 µM
[2]
  IC50: > 10 µM
[3]
  effect on IL-17 production in Th17 cell cultures: efficiently decreased IL-17 production
[4]
  inhibition of IL-17 production from differentiated Th17 cells: the most potent inhibition
[5]; 2.5 μM TMP778
  new RORγt binding sites: 179
  new RORγt binding sites as share of peaks observed with compound: 8.2 % of peaks
[5]
  RORγt sites with decreased (lower) ChIP signal: 55 % of sites
[6]
  effect on transcription in population depleted for Th17 cells: no differentially expressed genes with a fold cutoff over 1.5
GATA3 protein
  GATA3 protein expression: increased expression of GATA3 protein
[7]
  concentration at which toxic effects on cell growth start: > 2.5 µM
[8]; subcutaneous twice daily, day 21 after EAE induction
  percentage of IL-17+ T cells in the CNS: most strongly reduced the percentage of IL-17^+ T cells in the CNS

## C[C@H]1O[C@@H](O[C@H]2[C@@H](O)C[C@H](O[C@H]3[C@@H](O)C[C@H](O[C@H]4CC[C@@]5(C)[C@H](CC[C@@H]6[C@@H]5C[C@@H](O)[C@]5(C)[C@@H](C7=CC(=O)OC7)CC[C@]65O)C4)O[C@@H]3C)O[C@@H]2C)C[C@H](O)[C@@H]1O [Digoxin, reference compound]
[3]
  effect on IL-17 production in Th17 cell cultures: specifically inhibited IL-17 production
  concentration at which the inhibitory effect on IL-17 production was lost: < 2.5 µM
[5]; 10 μM Digoxin, 96 h
  effect on RORγt binding: intermediate
[8]; per injection, subcutaneous twice daily
  dose that caused mouse death: > 100 µg
[9]
  concentration at which toxic effects on cell growth start: > 10 µM

## CCS(=O)(=O)c1ccc(CC(=O)Nc2cc(Cl)c(-c3ccccc3OC(F)(F)F)c(Cl)c2)cc1 [GSK805]
[3]; GSK805 at 0.5 μM, 4 days
  inhibition of IL-17 production during Th17 cell differentiation: comparable inhibition of IL-17 production as TMP778 at 2.5 μM
GATA3 protein
  GATA3 protein expression: increased GATA3 protein expression
[8]; oral, 10 mg/kg daily from day 0
  effect on severity of EAE: efficiently ameliorate the severity of EAE
[8]; oral, 30 mg/kg, day 14
  Th17 cell responses in the CNS: strongly inhibits Th17 cell responses

## Cc1ccc(C(NC(=O)Cc2ccc(OCc3c(C)noc3C)cc2)c2ccccc2)c(C)c1 (stereo not shown) [TMP920]
[1]
  IC50: 0.03 µM
RORγ; read-out: IC50 in RORγ assays
  IC50: 1.1 µM
[2]
  IC50: > 10 µM
[3]
  concentration at which the inhibitory effect on IL-17 production was lost: < 2.5 µM
[5]
  RORγt sites with decreased (lower) ChIP signal: 77 % of sites
[7]
  concentration at which toxic effects on cell growth start: > 10 µM
